The source of these data is PMC12377326 (RSC Advances, 2025).

The term IC50 denotes the concentration that gives 50% inhibition. A high value points to weaker potency in that assay.

Values joined by “and” are separate entries in the source; they are usually repeats but may differ in a detail not shown here. Identical values can stand only once.

The target of one assay is hCA I (Homo sapiens, UniProt P00915). Nature of the assay: hCA I counterscreen. The assay is classed as biochemical. As to conditions: for S I = (IC50 hCA I, nM)/(IC50 hCA IX, nM): selectivity for CA IX over CA I. In short, it runs like this:
(§1)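 Recombinant human enzymes, >95% pure: hCA I (Ala2–Phe261) for line 1 and hCA II (Ser2–Lys260) for line 2. Run under the same conditions as the hCA IX assay at 25 °C. IC50 is the mean ± SD, n = 3. Where solubility prevented a full titration, IC50 was extrapolated from the linear range of the curve. Selectivity index = IC50 (hCA I or hCA II, nM)/IC50 (hCA IX, nM).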

Assay [1] addresses T1, hCA IX (Homo sapiens, UniProt Q16790). Nature of the assay: Steady-state CO2-hydrase enzyme kinetics. The assay is classed as biochemical. As to conditions: Lineweaver–Burk and Michaelis–Menten plots; unchanged Km, reduced Vmax.
Another assay has as its target hCA II (Homo sapiens, UniProt P00918). As to the kind of experiment: hCA II counterscreen. The assay is classed as biochemical. As to conditions: for S II = (IC50 hCA II, nM)/(IC50 hCA IX, nM): selectivity for CA IX over CA II. In a few lines: as §1
Assay [2] addresses T1, hCA IX. As to the kind of experiment: biochemical. As to conditions: stopped-flow CO2-hydrase assay.

Chain of hCA I (P00915 2-261): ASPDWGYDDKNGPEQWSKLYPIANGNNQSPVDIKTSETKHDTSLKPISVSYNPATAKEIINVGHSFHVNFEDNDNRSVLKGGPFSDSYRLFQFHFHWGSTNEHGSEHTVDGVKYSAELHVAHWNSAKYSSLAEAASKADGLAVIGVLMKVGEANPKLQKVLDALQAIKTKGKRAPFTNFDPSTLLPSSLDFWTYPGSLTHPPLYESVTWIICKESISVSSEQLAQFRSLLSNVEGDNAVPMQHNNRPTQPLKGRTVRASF

Consider `CC(C)C1=CC2=C(CC1)[C@@]1(C)CCC[C@@](C)(C(=O)O)[C@@H]1CC2` [Palustric acid, palustric acid], for which the IC50 amounted to 2250 ± 200 nM at hCA I and 1450 ± 120 nM against hCA II. Besides, the “S I = (IC50 hCA I, nM)/(IC50 hCA IX, nM)” value on hCA I is reported as 7.8; on hCA I (listed as palustric), “≈ 8”. At hCA IX [1], the mode of inhibition result is listed as “non-competitive”. In addition, the “S II = (IC50 hCA II, nM)/(IC50 hCA IX, nM)” value (“S II =” below) on hCA II is on record as 5.0; on hCA II (listed as palustric) it was “≈ 5”.

Consider `CC(C)C1=CC[C@H]2C(=C1)CC[C@@H]1[C@]2(C)CCC[C@@]1(C)C(=O)O` [Levopimaric acid, levopimaric acid], for which, at hCA I, the IC50 came to 1500 ± 120 nM; the “S I = (IC50 hCA I, nM)/(IC50 hCA IX, nM)” value was 10 and 10.2. Besides, the mode of inhibition entry at hCA IX [1] is “non-competitive”. Further, on hCA II, the IC50 was determined as 680 ± 50 nM and the “S II =” value amounted to 4.6.

On to `C=C[C@@]1(C)C=C2CC[C@@H]3[C@](C)(CCC[C@@]3(C)C(=O)O)[C@H]2CC1` [Pimaric acid, pimaric acid], for which the IC50 at hCA I was 2700 ± 250 nM; against hCA IX [2] (IC50 CA IX (printed in μM), mean ± SD) it was 0.341 ± 0.0064 µM; against hCA IX [2] (IC50 hCA IX, pH 7.4, 25 °C, mean ± SD (n = 3)), 0.341 ± 0.00637 µM; against hCA II it was 1620 ± 130 nM. The figures for the “S I = (IC50 hCA I, nM)/(IC50 hCA IX, nM)” value on hCA I and on hCA I (listed as pimaric) were 7.9 and “≈ 8”, respectively. The mode of inhibition entry at hCA IX [1] was “non-competitive”. Besides, the “S II =” value at hCA II was 4.8; at hCA II (listed as pimaric), “≈ 5”.
